The results in this text go back to ChEMBL document CHEMBL4406921, “Discovery of Axelopran (TD-1211): A Peripherally Restricted μ-Opioid Receptor Antagonist” (ACS Med Chem Lett, 2019).

For series [1], the system named is Mus musculus. Briefly: Inhibition of morphine-induced antinociceptive activity in po dosed ICR mouse administered via gavage pretreated with compound and 30 mins later injected with morphine and measured after 30 mins by hot plate test. It counts as functional. The settings on record: for ED50: read-out: ID50 (the source's name). Put shortly: (§1)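 Mice dosed orally; reversal of morphine-induced delay in intestinal transit, delay in gastric emptying, or hot plate antinociception measured; dose-dependent responses fitted to give ID50 in mg/kg.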
In general terms: Hot-plate and tail-flick tests time the reaction to a heat stimulus.

The nature of series [2]: Half life in dog liver microsomes at 3 uM. It counts as ADME, Canis lupus familiaris, Microsome. On the technique in general: Liver microsomes are a subcellular fraction often used to study metabolism.
Series [3] in a line: Half life in rat liver microsomes at 3 uM. It counts as ADME, Microsome.
Series [4] is described as follows: AUC(0 to t) in Sprague-Dawley rat at 5 mg/kg, po administered via gavage. It counts as ADME, organism-based. The settings on record: in vivo.
For series [5], the target named is T1, Mu-type opioid receptor (Homo sapiens, UniProt P35372). Briefly: Antagonist activity at human recombinant mu opioid receptor expressed in CHO-K1 cell membranes assessed as intrinsic activity at 10 pM to 20 uM incubated for 30 mins in presence of Eu-GTP by DELFIA GTP binding assay relative to DAMGO.
In series [6] the target is Kappa-type opioid receptor (Cavia porcellus, UniProt P41144). Briefly: Displacement of [3H]-DPN from guinea pig kappa opioid receptor expressed in CHO-K1 cell membranes by radioligand binding assay. The method in brief:
(§2)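 Membranes from CHO-K1 cells stably transfected with human recombinant μ or δ receptor, or guinea pig κ receptor; competition with [3H]-DPN radioligand; affinity reported as pKi.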
(Loss of bound radioactivity is the signal in a displacement assay; it reports binding, not function.)

Series [7] concerns the target Delta-type opioid receptor (Homo sapiens, UniProt P41143). Briefly: Displacement of [3H]-DPN from recombinant human delta opioid receptor expressed in CHO-K1 cell membranes by radioligand binding assay. The method in brief:
as §2

For series [8], the species on record is Mus musculus. The experiment in a line: Peripheral selectivity index, ratio of ID50 for inhibition of morphine-induced delays in gastric emptying in ICR mouse to ID50 for inhibition of morphine-induced delays in intestinal transit in ICR mouse. It counts as functional.
A short description of series [9]: Half life in human liver microsomes at 3 uM. It counts as ADME, Microsome.
A short description of series [10]: Oral bioavailability in Sprague-Dawley rat at 5 mg/kg administered via gavage. It counts as ADME, organism-based. As to conditions: in vivo.
In series [11] the target is T1, Mu-type opioid receptor. The experiment in a line: Displacement of [3H]-DPN from recombinant human mu opioid receptor expressed in CHO-K1 cell membranes by radioligand binding assay. The method in brief:
as §2

Series [12] in a line: Cmax in Sprague-Dawley rat at 5 mg/kg, po administered via gavage. It counts as ADME, organism-based. The arrangement: dose 5 mg/kg, route oral. As to conditions: in vivo.
The nature of series [13]: Half life in Sprague-Dawley rat at 5 mg/kg, po administered via gavage. It counts as ADME, organism-based. As to conditions: in vivo.
The nature of series [14]: Permeability coefficient, Kp in human Caco2 cells. It counts as ADME, cell-based. As to conditions: Caco-2, read-out: Kp.
Series [15] deals with Mus musculus. The experiment in a line: Inhibition of morphine-induced delays in intestinal transit in po dosed ICR mouse administered via gavage pretreated with compound and 30 mins later injected with morphine followed 5 mins later by ingestion of test meal and measured after 60 mins. As to conditions: for ED50: read-out: ID50 (the source's name). It counts as functional. Put shortly: as §1

The subject of series [16] is Mus musculus. Briefly: Inhibition of morphine-induced delays in gastric emptying in po dosed ICR mouse administered via gavage pretreated with compound and 30 mins later injected with morphine followed 5 mins later by ingestion of test meal and measured after 60 mins. It counts as functional. As to conditions: for ED50: read-out: ID50 (the source's name). Put shortly:
as §1

The species named for series [17] is Mus musculus. The experiment in a line: Peripheral selectivity index, ratio of ID50 for inhibition of morphine-induced antinociceptive activity in ICR mouse to ID50 for inhibition of morphine-induced delays in intestinal transit in ICR mouse. It counts as functional. Put shortly:
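Mice were dosed orally with antagonist at several doses and challenged with morphine. ID50 values were taken from dose-dependent reversal of morphine-induced hot plate antinociception (CNS) and of morphine-induced delay in intestinal transit (peripheral). The index is the hot plate ID50 divided by the intestinal transit ID50.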

Series [18] is described as follows: Half life in rat liver microsomes at 15 uM. It counts as ADME, Microsome.

T1 sequence (P35372 whole entry): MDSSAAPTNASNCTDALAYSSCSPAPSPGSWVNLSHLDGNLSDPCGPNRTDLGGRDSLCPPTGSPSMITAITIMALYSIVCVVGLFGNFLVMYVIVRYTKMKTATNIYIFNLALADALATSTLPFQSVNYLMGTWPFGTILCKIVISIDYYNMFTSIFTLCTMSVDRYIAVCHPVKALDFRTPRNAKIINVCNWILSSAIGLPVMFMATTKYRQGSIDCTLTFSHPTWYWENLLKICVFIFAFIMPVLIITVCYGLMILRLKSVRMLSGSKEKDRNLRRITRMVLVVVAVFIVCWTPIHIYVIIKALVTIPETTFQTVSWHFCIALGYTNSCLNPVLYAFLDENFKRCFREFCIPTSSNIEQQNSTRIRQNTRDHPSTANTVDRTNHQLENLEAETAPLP
Delta-type opioid receptor, sequence (P41143 whole entry): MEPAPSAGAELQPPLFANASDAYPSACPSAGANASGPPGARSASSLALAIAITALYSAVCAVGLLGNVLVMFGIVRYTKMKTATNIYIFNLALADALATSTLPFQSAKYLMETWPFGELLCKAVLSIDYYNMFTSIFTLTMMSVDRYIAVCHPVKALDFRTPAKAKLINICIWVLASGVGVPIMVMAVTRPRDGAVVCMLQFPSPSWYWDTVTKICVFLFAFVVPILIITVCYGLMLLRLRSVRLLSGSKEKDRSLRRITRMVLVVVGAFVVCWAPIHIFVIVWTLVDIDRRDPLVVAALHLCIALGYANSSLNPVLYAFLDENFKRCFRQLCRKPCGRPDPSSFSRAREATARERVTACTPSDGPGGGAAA
Kappa-type opioid receptor, sequence (P41144 whole entry): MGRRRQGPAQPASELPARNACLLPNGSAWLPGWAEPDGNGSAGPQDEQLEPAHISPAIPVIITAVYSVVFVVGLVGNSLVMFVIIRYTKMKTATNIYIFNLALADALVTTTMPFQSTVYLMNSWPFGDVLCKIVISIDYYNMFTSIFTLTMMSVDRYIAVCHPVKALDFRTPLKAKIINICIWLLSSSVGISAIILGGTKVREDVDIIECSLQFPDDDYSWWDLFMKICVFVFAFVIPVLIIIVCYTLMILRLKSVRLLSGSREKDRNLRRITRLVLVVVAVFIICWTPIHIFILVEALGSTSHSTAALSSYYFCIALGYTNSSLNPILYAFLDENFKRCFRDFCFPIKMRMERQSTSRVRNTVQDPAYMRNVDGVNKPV

As for `CS(=O)(=O)CC(=O)N(CCN1[C@@H]2CC[C@H]1C[C@@H](c1cccc(C(N)=O)c1)C2)CC1CCCCC1`, the inhibition result in series [1], in series [15] and in [16] was “Dose-dependent effect” each time. Moreover, the figures for the ED50 in [1], in [15] and in series [16] were 24 mg/kg, 0.49 mg/kg and 0.33 mg/kg, respectively. The figures for the half-life at 3 µM in [2], in [3] and in series [9] were 0.467 h, 0.833 h and 1.5 h, respectively. Also, the AUC(0-t) in [4] worked out at 1300 ng·h/mL. Also, the Intrinsic activity in series [5] worked out at 0%. The Ki was 100 pM in [6], 1260 pM in [7] and 100 pM in [11]. In addition, the “Selectivity Index” value is 73 in series [8] and 49 in series [17]. In series [10], the bioavailability stood at 60%. Moreover, the Cmax in series [12] came to 880 ng/mL. For the same compound, in series [13], the half-life is 1 h. In addition, the Papp in [14] is 18 ×10⁻⁶ cm/s.
Take `NC(=O)c1cccc([C@H]2C[C@H]3CC[C@@H](C2)N3CCN(CC2CCC(F)(F)CC2)C(=O)CO)c1`: the inhibition entry in series [1], in [15] and in [16] was “Dose-dependent effect” in each case. Further, the ED50 in [1] was 4.4 mg/kg; in series [15] it was 0.23 mg/kg; in series [16] it was 0.03 mg/kg. The half-life at 3 µM in series [2], in [3] and in series [9] was 1.5 h throughout. This compound also showed an AUC(0-t) in series [4] of 1200 ng·h/mL. Besides, the Intrinsic activity in series [5] was -5%. The Ki was 251 pM in series [6], 12600 pM in series [7] and 126 pM in series [11]. The “Selectivity Index” value was 147 in [8] and 19 in series [17]. The compound further registered a bioavailability in series [10] of 30%. Moreover, the Cmax in series [12] turned out to be 390 ng/mL. The half-life in [13] is 2 h. Moreover, the Papp in [14] is 14 ×10⁻⁶ cm/s.
Consider `NC(=O)c1cccc([C@H]2C[C@H]3CC[C@@H](C2)N3CCNCC2CCCCC2)c1`, for which the half-life at 15 µM in series [18] turned out to be 0.7 h. For the same compound, the Intrinsic activity in series [5] was 12%. Further, the Ki was 158 pM in series [6], 6310 pM in [7] and 251 pM in series [11].
Consider `CCCCCCN(CCN1[C@@H]2CC[C@H]1C[C@@H](c1cccc(C(N)=O)c1)C2)C(=O)CO`, for which the half-life at 3 µM in series [2] was determined as 0.183 h; in series [3], 1.18 h; in series [9] it was 1.5 h. In addition, the Intrinsic activity in [5] is -9%. Further, the figures for the Ki in series [6], in [7] and in [11] were 3160 pM, 63100 pM and 794 pM, respectively. In addition, in [14], the Papp was 45 ×10⁻⁶ cm/s.
For `C[C@H]1CN(C[C@H](Cc2ccccc2)C(=O)O)CC[C@@]1(C)c1cccc(O)c1`, the ED50 came to 1.1 mg/kg in series [1], 0.064 mg/kg in series [15] and 0.027 mg/kg in series [16]. Moreover, the half-life at 3 µM in [2], in series [3] and in series [9] was greater than 1.5 h throughout. The same compound came in with an AUC(0-t) in [4] of 1200 ng·h/mL. Further, in [5], the Intrinsic activity is -8%. For the same compound, the Ki in [6] was 25100 pM; in series [7], 15800 pM; in series [11], 316 pM. Besides, the “Selectivity Index” value in [8] is recorded as 41; in series [17], 17. This compound also had a bioavailability in series [10] of 53%. In series [12], this compound came in with a Cmax of 710 ng/mL. Also, the half-life in series [13] was 3.7 h. Also, the Papp in series [14] stood at 5 ×10⁻⁶ cm/s.
With `O=C1CC[C@@]2(O)[C@H]3Cc4ccc(O)c5c4[C@@]2(CCN3CC2CC2)[C@H]1O5` [NALTREXONE], the figures for the ED50 in series [1], in [15] and in series [16] were 0.82 mg/kg, 0.6 mg/kg and 0.5 mg/kg, respectively. The Papp in series [14] is 84 ×10⁻⁶ cm/s.
With `CCC(CC)CN(CCN1[C@@H]2CC[C@H]1C[C@@H](c1cccc(C(N)=O)c1)C2)C(=O)CO`, the results for the half-life at 3 µM in [2], in [3] and in series [9] were 1.25 h, 1.5 h and 1.5 h, respectively. Further, the Intrinsic activity in series [5] was 9%. Further, the Ki was 126 pM in [6], 12600 pM in series [7] and 158 pM in series [11]. Moreover, in [14], the Papp was determined as 32 ×10⁻⁶ cm/s.
In turn, `NC(=O)c1cccc([C@H]2C[C@H]3CC[C@@H](C2)N3CCN(CC2CCCCC2)C(=O)C(F)(F)F)c1` registered a half-life at 15 µM in [18] of 0.05 h. The Intrinsic activity in series [5] was 9%. For the same compound, the Ki in series [6] is 1000 pM; in series [7], 10000 pM; in series [11], 794 pM.
In the case of `NC(=O)c1cccc([C@H]2C[C@H]3CC[C@@H](C2)N3CCN(CC2CCCCC2)C(=O)CO)c1`, the inhibition result in series [1], in series [15] and in series [16] was “Dose-dependent effect” throughout. Besides, the ED50 in [1] turned out to be 4.2 mg/kg; in series [15], 0.1 mg/kg; in series [16], 0.046 mg/kg. For the same compound, the results for the half-life at 3 µM in series [2], in series [3] and in series [9] were 0.3 h, 1.28 h and 1.32 h, respectively. The AUC(0-t) in series [4] came to 430 ng·h/mL. In series [5], the Intrinsic activity was -3%. Moreover, the Ki is 126 pM in [6], 3980 pM in series [7] and 100 pM in series [11]. Besides, the “Selectivity Index” value in series [8] is 91; in series [17] it was 42. In [10], the bioavailability was found to be 61%. In addition, in [12], the Cmax worked out at 290 ng/mL. This compound had a half-life in [13] of 1.3 h. For the same compound, the Papp in [14] is 40 ×10⁻⁶ cm/s.
As to `NC(=O)c1cccc([C@H]2C[C@H]3CC[C@@H](C2)N3CCN(CCCc2ccccc2)C(=O)CO)c1`, the half-life at 15 µM in series [18] amounted to 0.533 h. For the same compound, the Intrinsic activity in series [5] was -13%. In addition, the inhibitory constant (Ki) in series [6] was 501 pM; in series [7], 31600 pM; in [11] it was 794 pM. Besides, in [14], the Papp was 26 ×10⁻⁶ cm/s.

In general, half-life refers to how long it takes for the measured level to halve. Low readings indicate fast loss, high ones slow loss. What is called AUC(0-t) is the area under the concentration-time curve up to a stated or last time point. Read a high AUC(0-t) as high exposure. The Ki is the equilibrium dissociation constant of an inhibitor or competing ligand from its target. Broadly, the bioavailability is the share of a dose that reaches the circulation, judged against a reference dose that is usually intravenous. Lower therefore signals poor availability. A word on the Cmax: it is the peak of the concentration-time curve.
